In ChEMBL document CHEMBL1145162, “6-aryl-8H-indeno[1,2-d]thiazol-2-ylamines: A1 adenosine receptor agonist allosteric enhancers having improved potency” (J Med Chem, 2005):

Columns and labels:
[1] = target: T1, Adenosine receptor A1 (Homo sapiens, UniProt P30542); experiment: Antagonist activity against adenosine A1 receptor; format: functional; parameters: concentration or dose not given beside the values
T1 sequence (P30542 whole entry): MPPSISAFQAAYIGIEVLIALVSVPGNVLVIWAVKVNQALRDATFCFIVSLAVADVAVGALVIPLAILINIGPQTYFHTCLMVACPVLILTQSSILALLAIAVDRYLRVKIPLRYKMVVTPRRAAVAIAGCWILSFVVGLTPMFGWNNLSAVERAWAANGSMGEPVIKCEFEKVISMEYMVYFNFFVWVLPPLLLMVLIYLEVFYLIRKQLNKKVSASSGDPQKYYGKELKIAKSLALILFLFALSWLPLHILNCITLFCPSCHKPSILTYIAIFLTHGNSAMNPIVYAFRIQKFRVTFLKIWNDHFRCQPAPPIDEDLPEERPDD
Method in brief: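 Equilibrium binding on CHO-K1 hA1AR membranes (15 μg) in 10 mM HEPES pH 7.4, 1 mM EDTA, 1 U/mL adenosine deaminase, 4 nM [3H]CPX. Mixed with an equal volume of 200 μM enhancer in HEPES–10% DMSO; 200 μM NECA for nonspecific binding. Incubated 3 h at room temperature, then filtered.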

[2] = target: T2, Adenosine receptor A1 (Homo sapiens) (UniProt P30542); experiment: Inhibition of human adenosine receptor A1 at 10 uM
T2 sequence (whole entry): T1 sequence (P30542 whole entry)
Method in brief: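 CHO-K1 hA1AR membranes at 0.5 mg/mL in 10 mM HEPES pH 7.4 with 1 mM EDTA, 1 U/mL adenosine deaminase, 5 mM MgCl2 and 2 nM [3H]CPX. Mixed 1:1 with buffer containing 20 μM enhancer. Equilibrium 3 h at room temperature; 100 μM NECA defined nonspecific binding. Inhibition expressed relative to control specific binding; duplicate assays.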

[3] = target: T3, Adenosine receptor A3 (Homo sapiens) (UniProt P0DMS8); experiment: Inhibition of human adenosine receptor A3 at 10 uM
T3 sequence (whole entry): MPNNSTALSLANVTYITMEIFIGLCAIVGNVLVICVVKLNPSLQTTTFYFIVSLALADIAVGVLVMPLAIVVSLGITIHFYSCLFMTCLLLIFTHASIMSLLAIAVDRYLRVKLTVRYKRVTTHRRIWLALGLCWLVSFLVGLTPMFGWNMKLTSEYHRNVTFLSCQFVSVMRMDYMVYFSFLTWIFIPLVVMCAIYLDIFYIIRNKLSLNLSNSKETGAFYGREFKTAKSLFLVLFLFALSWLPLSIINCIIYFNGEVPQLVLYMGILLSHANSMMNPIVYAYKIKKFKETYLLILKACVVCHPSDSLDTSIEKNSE

[4] = target: T4, Adenosine receptor A1 (Rattus norvegicus) (UniProt P25099); experiment: Allosteric enhancer (AE) activity against rat adenosine A1 receptor at 50 uM
T4 sequence (whole entry): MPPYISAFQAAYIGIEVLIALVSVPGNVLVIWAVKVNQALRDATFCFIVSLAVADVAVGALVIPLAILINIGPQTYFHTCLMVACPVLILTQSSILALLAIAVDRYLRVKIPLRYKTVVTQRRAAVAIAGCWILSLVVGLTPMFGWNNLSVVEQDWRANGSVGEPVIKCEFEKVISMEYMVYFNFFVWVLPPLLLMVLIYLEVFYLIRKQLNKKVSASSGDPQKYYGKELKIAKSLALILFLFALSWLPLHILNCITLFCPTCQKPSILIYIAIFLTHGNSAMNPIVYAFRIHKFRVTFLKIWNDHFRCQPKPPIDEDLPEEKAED

[5] = target: T2, Adenosine receptor A1 (Homo sapiens); experiment: Allosteric enhancer (AE) activity against human adenosine A1 receptor at 50 uM
Method in brief: (§1)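 Single-point screen on membranes from CHO-K1 cells stably expressing hA1AR. Candidate enhancer was added at 50 μM final for 5 min. Dissociation was then started with 8-cyclopentyltheophylline plus GTPγS and run 10 min. Score = % specific agonist binding remaining; two to three assays, each in triplicate.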

[6] = target: T2, Adenosine receptor A1 (Homo sapiens); experiment: In vitro allosteric enhancer (AE) activity for adenosine A1 receptor at 50 uM; method in brief: as §1
[7] = target: T3, Adenosine receptor A3 (Homo sapiens); experiment: In vitro allosteric enhancer (AE) activity for adenosine A3 receptor at 50 uM
[8] = target: Adenosine receptor A2a (Homo sapiens) (UniProt P29274); experiment: In vitro allosteric enhancer (AE) activity for adenosine A2A receptor at 50 uM
[9] = target: T2, Adenosine receptor A1 (Homo sapiens); experiment: In vitro allosteric enhancer (AE) activity for adenosine A1 receptor maximal score from curve fitting

Sequence of Adenosine receptor A2a (Homo sapiens) (P29274 whole entry): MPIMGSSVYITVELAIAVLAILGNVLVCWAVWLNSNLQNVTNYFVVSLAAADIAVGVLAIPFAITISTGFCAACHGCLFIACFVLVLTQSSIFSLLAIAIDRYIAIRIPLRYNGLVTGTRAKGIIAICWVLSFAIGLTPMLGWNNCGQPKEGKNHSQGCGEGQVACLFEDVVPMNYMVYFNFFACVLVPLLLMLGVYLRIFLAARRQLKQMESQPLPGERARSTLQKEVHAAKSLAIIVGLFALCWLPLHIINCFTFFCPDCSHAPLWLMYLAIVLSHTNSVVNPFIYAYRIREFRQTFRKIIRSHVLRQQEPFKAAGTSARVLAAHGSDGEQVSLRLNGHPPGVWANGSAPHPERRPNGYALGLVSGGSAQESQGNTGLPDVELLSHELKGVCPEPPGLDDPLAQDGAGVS

Inhibition [1]: 19.2%
inhibition [2]: 18.8%
inhibition [3]: 45%
Structure (SMILES): COc1ccc(-c2ccc3c(c2)Cc2sc(N)nc2-3)cc1OC
Alloste ic enhan er (AE) [4]: 39.1%
Alloste ic enhan er (AE) [5]: 83.9%
Alloste ic enhan er (AE) [6]: 82%
Alloste ic enhan er (AE) [7]: 10.1%
Alloste ic enhan er (AE) [8]: 0.2%
Allosteric enhancer (AE) [9]: 82.7%
